Results on two compounds are retold here after ChEMBL document CHEMBL1152814, “Novel cyano- and amidinobenzothiazole derivatives: synthesis, antitumor evaluation, and X-ray and quantitative structure-activity relationship (QSAR) analysis” (J Med Chem, 2009).

Calls of active or inactive are those of the source. The calls are words filed in the database; no cut-off is given here.

In general, IC50 refers to the concentration needed to halve the response being measured. Read a low IC50 as higher potency.

Experiment [1] in a line: Antiproliferative activity against human WI38 cells after 72 hrs by MTT assay. Format: cell-based. Conditions: WI-38, 72 h. The method in brief: (§1)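 Monolayers in DMEM with 10% FBS, 2 mM L-glutamine, penicillin/streptomycin, 37 °C, 5% CO2. Seeded at 3 × 10³ to 6 × 10³ cells/well on day 0. Agents added the next day in five 10-fold dilutions (10^-8–10^-4 mol/L), with a DMSO solvent control (max 0.25%). MTT read at 570 nm after 72 h. Quadruplicate points, three experiments. IC50 is the concentration giving 50% growth inhibition.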
On the technique in general: Tetrazolium assays rely on reduction of a dye to a coloured formazan, in cell work by metabolically active cells.

For a further experiment, the system named is HeLa. In words: Antiproliferative activity against human HeLa cells after 72 hrs by MTT assay. Format: functional, cell-based. A digest of the protocol:
as §1

A further experiment concerns MIA PaCa-2. In words: Antiproliferative activity against human MIAPaCa2 cells after 72 hrs by MTT assay. The format is functional, cell-based. Conditions: MIA PaCa-2, 72 h. A digest of the protocol: as §1
For the next experiment, the system named is SW-620. In words: Antiproliferative activity against human SW620 cells after 72 hrs by MTT assay. Format: functional, cell-based. The settings on record: SW-620, 72 h. A digest of the protocol:
as §1

The next experiment relates to MCF7. In words: Antiproliferative activity against human MCF7 cells after 72 hrs by MTT assay. The format is functional, cell-based. The settings on record: MCF7, 72 h. The method in brief:
as §1

Experiment [2] relates to NCI-H460. In words: Antiproliferative activity against human H460 cells after 72 hrs by MTT assay. The format is functional, cell-based. The settings on record: NCI-H460, 72 h. The method in brief: as §1
In experiment [3] the test system is NCI-H460. In words: Cell cycle arrest in human H460 cells assessed as induction of G1 phase delay at 50 uM after 24 hrs using propidium iodide staining by FACS. The format is functional, cell-based. The method in brief:
(§2)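 H 460 cells seeded at 2 × 10⁵/well and treated after overnight incubation with 5, 10 or 50 µM for 24 or 48 h. Attached and floating cells were pooled, fixed in 70% ethanol, treated with 0.2 µg/µL RNase A (37 °C, 15 min) and stained with 50 µg/mL propidium iodide. Flow cytometry counted 20000 events, in duplicate across two independent experiments.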

Experiment [4] relates to NCI-H460. In words: Cell cycle arrest in human H460 cells assessed as induction of G2 phase delay at 50 uM after 24 hrs using propidium iodide staining by FACS. The format is functional, cell-based. The method in brief: as §2
Background: Flow cytometry measures light scatter and fluorescence of single cells or particles in a stream.

Experiment [5] relates to NCI-H460. Put plainly: Cell cycle arrest in human H460 cells assessed as reduction of percentage of cells in S phase at 50 uM after 24 hrs using propidium iodide staining by FACS. The format is functional, cell-based. A digest of the protocol:
as §2

Experiment [6] has as its system NCI-H460. Put plainly: Cell cycle arrest in human H460 cells assessed as induction of G1 phase delay at 50 uM after 48 hrs using propidium iodide staining by FACS. Format: functional, cell-based. The method in brief:
as §2

Experiment [7] concerns NCI-H460. In words: Cell cycle arrest in human H460 cells assessed as induction of G2 phase delay at 50 uM after 48 hrs using propidium iodide staining by FACS. Format: functional, cell-based. A digest of the protocol:
as §2

The subject of experiment [8] is NCI-H460. Put plainly: Cell cycle arrest in human H460 cells assessed as reduction of percentage of cells in S phase at 50 uM after 48 hrs using propidium iodide staining by FACS. Format: functional, cell-based. The method in brief:
as §2

The subject of experiment [9] is NCI-H460. Put plainly: Cell cycle arrest in human H460 cells assessed as increase in percentage of cells in G1 phase at 10 uM after 24 hrs using propidium iodide staining by FACS. Format: functional, cell-based. The method in brief:
as §2

The test system of experiment [10] is NCI-H460. Put plainly: Cell cycle arrest in human H460 cells assessed as increase in percentage of cells in G1 phase at 10 uM after 48 hrs using propidium iodide staining by FACS. The format is functional, cell-based. A digest of the protocol:
as §2

In experiment [11] the test system is NCI-H460. In words: Cell cycle arrest in human H460 cells assessed as reduction of percentage of cells in S phase at 5 to 50 uM after 24 hrs using propidium iodide staining by FACS. The format is functional, cell-based. A digest of the protocol: as §2
In experiment [12] the test system is NCI-H460. Put plainly: Cell cycle arrest in human H460 cells assessed as reduction of percentage of cells in S phase at 5 to 50 uM after 48 hrs using propidium iodide staining by FACS. Format: functional, cell-based. A digest of the protocol:
as §2

The test system of experiment [13] is NCI-H460. In words: Induction of apoptosis in human H460 cells assessed as late apoptotic cells at 50 uM after 48 hrs using annexin V staining by FACS. Format: functional. A digest of the protocol:
(§3)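 H 460 cells seeded at 2 × 10⁵/well and exposed for 48 h (5, 10 or 50 µM) against a vehicle control. Floating and attached cells were pooled and washed in binding buffer (10 mM HEPES, 140 mM NaCl, 2.5 mM CaCl2, pH 7.4). They were stained 20 min with annexin V Alexa Fluor 488 and 1 µg/mL 7-AAD, then read by flow cytometry. Quadrants: viable, early apoptotic, late apoptotic.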

Experiment [14] has as its system NCI-H460. In words: Induction of apoptosis in human H460 cells assessed as early apoptotic cells at 50 uM after 48 hrs using annexin V staining by FACS. Format: functional. A digest of the protocol: as §3
For experiment [15], the system named is NCI-H460. In words: Induction of apoptosis in human H460 cells assessed as viable cells at 50 uM after 48 hrs using annexin V staining by FACS. Conditions: NCI-H460, 48 h, read-out: Activity. The format is functional. A digest of the protocol:
as §3

Experiment [16] relates to NCI-H460. Put plainly: Induction of apoptosis in human H460 cells assessed as late apoptotic cells after 48 hrs using annexin V staining by FACS. The format is functional, cell-based. The method in brief:
as §3

Experiment [17] concerns NCI-H460. Put plainly: Induction of apoptosis in human H460 cells assessed as early apoptotic cells after 48 hrs using annexin V staining by FACS. Format: functional, cell-based. A digest of the protocol: as §3
Experiment [18] relates to NCI-H460. In words: Induction of apoptosis in human H460 cells assessed as viable cells after 48 hrs using annexin V staining by FACS. Format: functional, cell-based. A digest of the protocol:
as §3

Experiment [19] deals with NCI-H460. Put plainly: Cell cycle arrest in human H460 cells assessed as increase in percentage of cells in sub-G1 phase at 5 to 50 uM after 24 hrs using propidium iodide staining by FACS. Format: functional, cell-based. A digest of the protocol: as §2
The subject of experiment [20] is NCI-H460. In words: Cell cycle arrest in human H460 cells assessed as increase in percentage of cells in sub-G1 phase at 5 to 50 uM after 48 hrs using propidium iodide staining by FACS. Format: functional, cell-based. The method in brief:
as §2

Experiment [21] deals with NCI-H460. Put plainly: Induction of apoptosis in human H460 cells at 50 uM after 24 hrs. The format is functional.
In experiment [22] the test system is NCI-H460. In words: Induction of apoptosis in human H460 cells assessed as complete cell death at 50 uM after 48 hrs. Format: functional, cell-based.
In experiment [23] the test system is NCI-H460. Put plainly: Induction of apoptosis in human H460 cells assessed as late apoptotic cells at 5 uM after 48 hrs using annexin V staining by FACS. The format is functional. The method in brief:
as §3

Experiment [24] has as its system NCI-H460. In words: Induction of apoptosis in human H460 cells assessed as early apoptotic cells at 5 uM after 48 hrs using annexin V staining by FACS. Format: functional. A digest of the protocol:
as §3

For experiment [25], the system named is NCI-H460. In words: Induction of apoptosis in human H460 cells assessed as viable cells at 5 uM after 48 hrs using annexin V staining by FACS. The format is functional. Conditions: NCI-H460, 48 h, read-out: Activity. A digest of the protocol:
as §3

For experiment [26], the system named is NCI-H460. In words: Induction of apoptosis in human H460 cells assessed as late apoptotic cells at 10 uM after 48 hrs using annexin V staining by FACS. Format: functional. The method in brief: as §3
For experiment [27], the system named is NCI-H460. In words: Induction of apoptosis in human H460 cells assessed as early apoptotic cells at 10 uM after 48 hrs using annexin V staining by FACS. Format: functional. The method in brief: as §3
Experiment [28] concerns NCI-H460. In words: Induction of apoptosis in human H460 cells assessed as viable cells at 10 uM after 48 hrs using annexin V staining by FACS. Format: functional. Conditions: NCI-H460, 48 h, read-out: Activity. The method in brief: as §3

For `Cc1ccc(Nc2nc3ccc(C(=N)NC(C)C)cc3s2)nc1.Cl.Cl`, the half-inhibitory concentration (IC50) in [1] was determined as 31 µM; with HeLa, 12 µM; with MIA PaCa-2 it was 14 µM; with SW-620, 12 µM; in the experiment on MCF7 it was 8 µM; with NCI-H460 [2], 15 µM. Further, the result with NCI-H460 [3], in the experiment on NCI-H460 [4], in the experiment on NCI-H460 [5], in the experiment with NCI-H460 [6], in the experiment on NCI-H460 [7] and in the experiment on NCI-H460 [8] was Active. In addition, the outcome in the experiment on NCI-H460 [11] and in the experiment with NCI-H460 [12] was Active. Besides, the outcome with NCI-H460 [9] and in the experiment with NCI-H460 [10] was inactive. Besides, the Activity in the experiment with NCI-H460 [13] was 2.39%; in the experiment with NCI-H460 [14], 13.58%; in the experiment on NCI-H460 [16], “Dose-dependent effect”; in the experiment with NCI-H460 [17], “Dose-dependent effect”; with NCI-H460 [18] it was “Dose-dependent effect”. In addition, in the experiment on NCI-H460 [15], the viability at 50 µM came to 83.2%.
With `Cc1cccc(Nc2nc3ccc(C(=N)NC(C)C)cc3s2)n1.Cl.Cl`, the IC50 came out at 19 µM in experiment [1]; 4 µM with HeLa; 3 µM with MIA PaCa-2; 9 µM in the experiment with SW-620; 3 µM in the experiment with MCF7; 3 µM with NCI-H460 [2]. For the same compound, the result in the experiment with NCI-H460 [11], with NCI-H460 [12], in the experiment with NCI-H460 [19], in the experiment with NCI-H460 [20] and in the experiment with NCI-H460 [22] was Active. Besides, the Activity with NCI-H460 [21] is 40%; with NCI-H460 [23], 3.37%; in the experiment on NCI-H460 [24], 12.24%; with NCI-H460 [26] it was 3.75%; in the experiment on NCI-H460 [27], 16.43%; with NCI-H460 [16] it was “Dose-dependent effect”. Besides, the Activity entry in the experiment with NCI-H460 [17] and with NCI-H460 [18] was “Dose-dependent effect” in each case. Moreover, the viability at 5 µM in the experiment on NCI-H460 [25] worked out at 83.1%. Also, the viability at 10 µM in the experiment with NCI-H460 [28] is 77.7%.
